# Screening results deposited in PubChem BioAssay by several laboratories.
# Compounds with a hit are over-represented: about 1.9% of the library has one in this group of screens.
# SR-BI DiI-HDL act = enhances SR-BI lipid uptake from DiI-HDL; CHO ldlA[mSR-BI] cells, DiI-HDL uptake fluorescence, 3 h; 100 = double the neutral-control signal; activation, % at 12.5 µM; hit rate 0.096% among 320,000;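 active means mean replicate activation of at least 60% and every replicate at or above 60%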;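 further: 0% = median plate neutral-control signal and 100% = twice that signal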
#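 Assay system: CHO ldlA[mSR-BI] cells, LDL receptor-null, SR-BI overexpressing; medium: Ham's F12 with 0.5% BSA, HEPES 25 mM, pH 7.4; also added: DiI-HDL 10 µg/mL; timing: 3 h uptake period with compound, 37 °C; signal: DiI fluorescence, bottom read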
# SR-BI HDL uptake = blocks mouse SR-BI lipid uptake from DiI-HDL. Q61009. ldlA[mSR-BI] CHO cells, DiI-HDL uptake fluorescence, 3 h. inhibition, % at 12.5 µM. hit rate 0.96% among 320,000. AID 488896;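 active means mean replicate inhibition of at least 70% and a set share of replicates each scoring 70 or more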;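 further: 0% = median of neutral control wells and 100% = median of positive control wells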
# Target sequence (Q61009 whole entry, looked up): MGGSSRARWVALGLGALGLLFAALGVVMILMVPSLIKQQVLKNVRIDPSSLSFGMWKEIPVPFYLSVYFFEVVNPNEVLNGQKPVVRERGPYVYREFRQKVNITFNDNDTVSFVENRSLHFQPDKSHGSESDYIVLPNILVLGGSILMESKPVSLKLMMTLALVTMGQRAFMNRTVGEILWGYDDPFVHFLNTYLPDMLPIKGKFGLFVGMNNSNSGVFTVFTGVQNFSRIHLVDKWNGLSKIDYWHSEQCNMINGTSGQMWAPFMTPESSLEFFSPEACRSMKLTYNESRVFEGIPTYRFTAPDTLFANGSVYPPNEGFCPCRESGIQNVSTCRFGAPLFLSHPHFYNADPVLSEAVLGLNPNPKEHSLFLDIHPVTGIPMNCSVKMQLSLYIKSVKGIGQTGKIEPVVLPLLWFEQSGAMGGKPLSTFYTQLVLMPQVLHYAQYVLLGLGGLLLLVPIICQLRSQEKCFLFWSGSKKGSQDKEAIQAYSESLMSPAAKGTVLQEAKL
# Neddyl block = blocks human cullin neddylation; P61081+Q13564; TR-FRET cullin neddylation, biochemical; inhibition, % at 25 µM; hit rate 0.58% among 360,000; AID 651699; in the data active means inhibition above about 36%
# UBC13 inh = inhibitors of human UBC13 polyubiquitin chain formation | P61088 | TR-FRET | inhibition, % at 20 µM | hit rate 0.47% among 330,000 | AID 485273; in the data active means inhibition above about 45%, passing the limit was not always enough
# * = called active by the depositor; i = inactive; . = no result given.
SMILES,SR-BI DiI-HDL act,SR-BI HDL uptake,Neddyl block,UBC13 inh
Cc1ccc(N=Nc2c(N)n[nH]c2N)cc1,13,-13,-36,6
CCOC(=O)Nc1sc(C)c(C)c1C(=O)OCC,-8,8,-3,-1
C#CCOCCOCCOCCNc1nc(N2CCN(C(=O)[C@H]([C@@H](C)CC)n3cc([C@@H](N)CC(C)C)nn3)CC2)nc(N2CCN(C(=O)[C@H](CCCCN)n3cc([C@@H](N)CC(C)C)nn3)CC2)n1,14,-14,.,55*
CCCN(CCC)C1=CC(=[N+]2CCCC2)CC(C)(C)C1,83*,-83,4,-5
CCCCNC(=O)CCCCCn1c(=O)[nH]c2cc(C(=O)OC)ccc2c1=O,-26,26,36,13
CC1=CC(C)(C)N2C(=O)C3(NCCc4c3[nH]c3ccccc43)c3cc(C)cc1c32 (stereo not given),-88,88*,3,-15
Cn1ncc2c(=S)[nH]c(=S)[nH]c21,.,.,-62,.
Fc1ccc(-c2cc(-c3nnc4n3CCCCC4)c3ccccc3n2)cc1,-34,34,4,-4
CCC1=NN(C(=O)c2ccccc2O)C(O)(c2ccccc2)C1 (stereo not given),-120,120*,4,-18
CC(=O)N1C[C@@H](CO)[C@@H](N(C)C(=O)C(C)(C)C)C[C@H]1c1ccccc1,.,.,-2,.
Cc1ccn2c(CNCC3COCCO3)c(C(=O)N3CCCCCC3)nc2c1 (stereo not given),21,-21,5,2
C[C@H]1CN([C@@H](C)CO)C(=O)CCCn2nncc2CO[C@H]1CN(C)C(=O)Nc1cccc2ccccc12,.,.,3,.
CCOc1ccccc1NC(=O)CCNC(=O)C1CCN(S(=O)(=O)c2ccccc2)CC1,.,.,9,.
COc1cc2c(cc1OC)C(C)N(C(=O)c1cccs1)CC2 (stereo not given),32,-32,6,-8
COc1ncccc1C(=O)N1CCCC(C(=O)Nc2cccc(-c3ccc(F)cc3)c2)C1 (stereo not given),.,.,9,.
CNc1ccc(-c2cccc(C(=O)N3CCOCC3)c2)cn1,.,.,19,.
CN(C)c1ccc(C(=O)NCc2ccc3c(c2)OCO3)cc1,-4,4,0,-3
Cc1cc(-n2c(C)cc(C(=O)COc3ccc4ccc(=O)oc4c3)c2C)no1,-48,48,55*,10
CC(=O)NC(c1cc(Cl)c2cccnc2c1O)C1CC1 (stereo not given),14,-14,-13,-12
O=C(CSc1nc2ccccc2[nH]1)Nc1ccc(N2CCOCC2)cc1,-22,22,-6,8
C/C(=N\Nc1cc(C)nc(-c2ccccc2)n1)c1cccc([N+](=O)[O-])c1,-77,77*,-6,3
O=C(c1ccc(F)cc1Cl)N(Cc1ccco1)C1CCS(=O)(=O)C1 (stereo not given),21,-21,5,7
Cc1ccc(S(C)(=O)=O)cc1C(=O)Nc1cccc(S(=O)(=O)N2CCCCCC2)c1,-80,80*,10,4
Cc1cc(C)cc(NC(=O)C(=O)NCC2CCCN2S(=O)(=O)c2cccs2)c1 (stereo not given),-15,15,5,-3
O=C1c2ccccc2[C@@H]2C[C@@H](O)[C@H](Nc3cccc(C(F)(F)F)c3)CCN12,27,-27,7,.
SMILES,SR-BI DiI-HDL act,SR-BI HDL uptake,Neddyl block,UBC13 inh
CCc1nc2ccc(C(=O)NCCN3CCNC3=O)cn2c1N(CC)CCOC,.,.,-4,.
C#CCOCCOCCOCCNc1nc(N2CCN(C(=O)[C@H](CCCCN)n3cc([C@@H](N)CO)nn3)CC2)nc(N2CCN(C(=O)[C@H](Cc3cc4ccccc4[nH]3)n3cc([C@@H](N)CO)nn3)CC2)n1,.,.,.,110*
Cc1cc(=O)oc2c(C)c(OC(C)C(=O)N3CC[C@@]4(O)CCCC[C@H]4C3)ccc12 (stereo not given in full),-24,24,29,-3
Cc1onc(-c2ccccc2)c1C(=O)NC(=S)NNC(=O)c1ccc(O)cc1O,-85,85*,6,-3
COc1c(C(=O)Nc2ccc3[nH]c(=O)[nH]c3c2)cc2ccccc2c1Br,-78,78*,.,6
O=C(N/N=C/c1ccccc1OCc1ccccc1)c1cccs1,-76,76*,9,11
NC(N)=N/N=C/c1ccccc1,15,-15,-5,2
O=C(N/N=C/c1ccc2c(c1)OCO2)c1ccc(COc2cccc3cccnc23)cc1,-76,76*,13,0
COc1c(CC=C(C)C)c(O)cc2oc(=O)c3c4ccc(O)cc4oc3c12,.,.,.,1
CCCNC(=O)COC(=O)c1cc(-c2ccc(OC)cc2)nc2ccccc12,-3,3,.,15
CCN(CC)c1ccc(/C=N/NC(=O)C(O)c2ccccc2)cc1 (stereo not given),-6,6,55*,-5
CCOc1ccccc1N1CCN(C(=O)C2CSC3(C)CCC(=O)N23)CC1 (stereo not given),-8,8,10,-5
Cc1ccc(C(C)(O)CS(=O)(=O)Cc2ccccc2)cc1 (stereo not given),11,-11,-6,2
CCOC(=O)N1CCN(C(=O)c2cccn3c(=O)c4sccc4nc23)CC1,16,-16,.,13
CC(C)(C)c1cc(CCC(=O)NNC(=S)NC(=O)c2ccccc2)cc(C(C)(C)C)c1O,-71,71*,14,-34
CCCCCCCc1c(O)nc(SCCN(C)C)[nH]c1=O,272*,-272,-1,-13
COc1ccc(/C=C/C(=O)NCC(=O)N/N=C/c2cc(Br)ccc2OC)cc1,-78,78*,-9,-10
COCCCNc1nc2cc(OC)c(OC)cc2c2nc(-c3ccccc3)nn12,-86,86*,-24,23
Cc1ccc(NS(=O)(=O)c2cc([N+](=O)[O-])ccc2NNC(=S)Nc2cccc(Cl)c2)c(C)c1,-95,95*,-42,.
Cc1cc(C(=O)N/N=C/c2cc(Br)cc(Br)c2OC(=O)c2cccc(F)c2)n[nH]1,-121,122*,24,-7
CC1(C(=O)NC2CCCC2)CCC(=O)N1C1CCN(Cc2ccccc2)CC1 (stereo not given),.,.,0,.
COc1ccc(C)cc1S(=O)(=O)NC(C)C(=O)NC1CC1 (stereo not given),14,-14,-10,-6
O=C(COc1coc(CN2CCc3ccccc3C2)cc1=O)N1CCOCC1,12,-12,16,4
COc1ccc(/C=C/C(=O)NC2=NCCS2)cc1OC,-44,44,.,2
Cc1[nH]c2ccccc2c1C(=O)C(C)OC(=O)c1ccccc1NCCO (stereo not given),-46,46,54*,13
Cc1ccc(-c2cc(-c3ccc(F)cc3)c(C#N)c(N)n2)o1,-34,34,53*,-10
CCOC(=O)c1sc2nc(C3CC3)cc(-c3ccc(F)cc3)c2c1N,-77,77*,.,29
O=C(c1ccc(Cl)cc1Cl)N1CCN(c2ccc(N3CCOCC3)nn2)CC1,6,-6,52*,5
O=c1c2ccccc2nc(N/N=C/c2c(O)ccc3ccccc23)n1O,-129,129*,.,-18
